The sample as a whole holds a higher share of hits than the screen did.
T cruzi growth-1 – T. cruzi intracellular proliferation inhibitors, primary screen, cell-based, beta-gal Tulahuen parasites, NIH3T3 host, luminescence; T. cruzi beta-gal in NIH3T3, GalScreen luminescence, 90 h; inhibition, % at 8.34 µM; actives 5.9% (n = 77,000);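 active means mean inhibition above about 93%, with at least 55% of replicates each passing it, limit read from the data, passing the limit was not always enough; inconclusive means only one of those two conditions holds; inactive means neither condition holds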
IDH1 mut inh – inhibitors of IDH1 R132H reductase, primary screen, biochemical, plate reader, single point; diaphorase/resazurin fluorescence, 60 min; inhibition, % at 10 µM; actives 0.18% (n = 70,000); AID 624101, 2012; in the data active means inhibition above about 34%; inconclusive means no clear call, values can overlap the other calls; inactive means below about 11%;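 further: 0% = DMSO and 100% = no enzyme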
Target sequence (O75874 whole entry R132H): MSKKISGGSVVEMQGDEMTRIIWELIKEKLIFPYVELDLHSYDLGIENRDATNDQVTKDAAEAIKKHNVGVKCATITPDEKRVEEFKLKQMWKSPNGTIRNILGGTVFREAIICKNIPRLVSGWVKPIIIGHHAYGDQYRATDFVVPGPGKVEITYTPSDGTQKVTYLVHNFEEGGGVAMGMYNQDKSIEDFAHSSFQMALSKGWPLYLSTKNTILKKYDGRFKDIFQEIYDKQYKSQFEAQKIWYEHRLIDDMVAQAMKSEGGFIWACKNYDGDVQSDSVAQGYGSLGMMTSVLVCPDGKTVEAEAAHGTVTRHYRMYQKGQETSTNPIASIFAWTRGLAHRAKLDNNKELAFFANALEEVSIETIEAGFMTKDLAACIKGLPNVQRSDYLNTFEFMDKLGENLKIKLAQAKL
GASC1 inh – inhibitors of GASC-1 (KDM4C) histone demethylase, primary screen, biochemical, single concentration HTS. Lysine-specific demethylase 4C (Homo sapiens), Q9H3R0. GST-KDM4C 2-372, H3K9me3 peptide, LANCE TR-FRET. inhibition, % at 12.5 µM. actives 0.15% (n = 96,000);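 active means mean replicate inhibition above about 25%, with at least 55% of replicates also reaching it, limit read from the data, passing the limit was not always enough; inconclusive means only one of those two conditions met; inactive means neither condition met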
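reagent = H3K9me3 peptide substrate, Fe(II), 2-oxoglutarate | system = GST-tagged GASC-1 (JMJD2C) catalytic fragment, aa 2-372 | amount = enzyme final amount 10 nM | read-out = Fall in 671/618 emission ratio as inhibition | medium = HEPES buffer, pH 7.5, plus ascorbate | schedule = 30 min reaction, 60 min detection, RT | measured by = LANCE TR-FRET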
T cruzi growth-2 – T. cruzi intracellular proliferation inhibitors, confirmation, cell-based, NIH3T3 host, beta-gal parasite, luminescence, cherry-pick. shares compounds with T cruzi growth-1. T. cruzi beta-gal in NIH3T3, GalScreen luminescence, 90 h. actives 72% (n = 5,600). inhibition, % at 8.35 µM;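 active means mean replicate inhibition above about 95% and at least 55% of replicates individually reaching it, limit read from the data; inconclusive means only one of the two criteria is met; inactive means neither criterion is met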
T cruzi growth-3 – inhibitors of intracellular T. cruzi replication, confirmation, NIH3T3 host cells, beta-gal parasites, cherry-pick, set 2 | inhibition, % at 2.09 µM | AID 651740, 2012 | T. cruzi beta-gal in NIH3T3, GalScreen luminescence, 90 h | actives 21% (n = 5,600) | shares compounds with T cruzi growth-1;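 active means mean inhibition above about 95%, with at least 55% of replicates also reaching it, limit read from the data; inconclusive means meets just one of the two conditions; inactive means meets neither condition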;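 further: plate controls were neutral control median for no effect and positive control median for full effect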
NIH3T3 tox – cytotoxicity in mouse NIH/3T3 fibroblasts, confirmation, cytotoxicity control for T. cruzi proliferation inhibitor project, cell-based, cherry-pick, single point | cytotoxicity (signal decrease), % at 8.35 µM | NIH/3T3 viability, CellTiter-Glo ATP luminescence, 90 h | actives 14% (n = 5,600) | shares compounds with T cruzi growth-1;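 active means mean signal decrease across replicates above about 35% based on untreated-well scatter, with enough replicates individually passing, limit read from the data; inconclusive means no rule stated though some were filed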;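 further: 0% = median of neutral control wells and 100% = median of positive control wells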
3T3 cytotox 2 – NIH/3T3 fibroblast cytotoxicity, confirmation, cytotoxicity control, cell-based, cherry-pick, single point, set 2; shares compounds with T cruzi growth-1; NIH/3T3 viability, CellTiter-Glo ATP luminescence, 90 h; inhibition, % at 24.9 µM; actives 56% (n = 5,600); AID 651744, 2012;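 active means mean loss of cell viability signal at or above a set limit, and enough replicates individually reaching it; inconclusive means meets only the mean limit or only the replicate share; inactive means meets neither condition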;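 further: 0% = median of neutral control wells and 100% = median of positive control wells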
Starred values were filed as active, the others as inactive; ? = inconclusive; / = no result given.

SMILES	T cruzi growth-1	IDH1 mut inh	GASC1 inh	T cruzi growth-2	T cruzi growth-3	NIH3T3 tox	3T3 cytotox 2
CC(C)(C)NCC(O)COc1cccc2c1CC(O)C(O)C2 (configuration not stated)	/	0	/	/	/	/	/
C[C@@H]1CN([C@H](C)CO)C(=O)c2cc(NS(=O)(=O)c3cccs3)ccc2O[C@@H]1CN(C)S(=O)(=O)c1ccc(F)cc1	62	-1	0	/	/	/	/
C[C@H](CO)N1C[C@H](C)[C@H](CN(C)CC2CCCCC2)OCCCC[C@H](C)Oc2ccc(NS(=O)(=O)c3ccc(Cl)cc3)cc2C1=O	65	2	-1	/	/	/	/
O=C(C[C@H]1CC[C@H]2[C@@H](COC[C@@H](O)CN2Cc2cccc(C(F)(F)F)c2)O1)NCc1ccc(Cl)cc1	125*	/	-3	92	33	8	87*
C[C@@H]1CN([C@H](C)CO)C(=O)c2cc(C#C[C@@H](C)O)cnc2O[C@H]1CN(C)CC1CCCC1	19	-1	1	/	/	/	/
C[C@H]1CN([C@@H](C)CO)S(=O)(=O)c2ccc(C#CC3CC3)cc2O[C@@H]1CN(C)C(=O)c1ccccc1	99*	0	-1	101*	76	10	?
Cc1noc(C)c1S(=O)(=O)Nc1ccc2c(c1)C(=O)N([C@H](C)CO)C[C@H](C)[C@H](CN(C)Cc1ccc(C(=O)O)cc1)OCCCC[C@@H](C)O2	19	3	7	/	/	/	/
C[C@@H]1CCCCO[C@H](CN(C)C(=O)Nc2ccc(C(F)(F)F)cc2)[C@@H](C)CN([C@@H](C)CO)C(=O)c2cc(NC(=O)CCC(F)(F)F)ccc2O1	94	0	-3	/	/	/	/
C[C@H](CO)N1C[C@H](C)[C@H](CN(C)C(=O)C2CCCCC2)Oc2cc(C#CCN(C)C)ccc2S1(=O)=O	/	/	1	/	/	/	/
C[C@@H]1CN([C@@H](C)CO)S(=O)(=O)c2ccc(C3=CCCC3)cc2O[C@@H]1CN(C)C(=O)C1CCOCC1	65	/	0	/	/	/	/
C[C@H]1CCCCO[C@@H](CN(C)CC2CCCCC2)[C@@H](C)CN([C@@H](C)CO)C(=O)c2cc(NC(=O)Nc3ccc(C(F)(F)F)cc3)ccc2O1	86	2	/	/	/	/	/
CCC(=O)N1CCCCN2[C@H](CO)[C@H](c3ccc(-c4ccc(F)cc4)cc3)[C@H]2C1	93	/	0	/	/	/	/
C[C@@H]1CCCCO[C@H](CN(C)C(=O)c2ccccc2)[C@H](C)CN([C@@H](C)CO)C(=O)c2cc(NC(=O)Nc3ccccc3)ccc2O1	59	1	0	/	/	/	/
CC(C)CC#Cc1ccc2c(c1)O[C@@H](CN(C)C(=O)c1cccc(F)c1)[C@H](C)CN([C@@H](C)CO)S2(=O)=O	124*	7	0	103*	110*	62*	105*
C[C@H](CO)N1C[C@H](C)[C@H](CN(C)C(=O)Nc2ccc3c(c2)OCO3)Oc2ccc(NS(C)(=O)=O)cc2CC1=O	19	-1	0	/	/	/	/
C[C@H](CO)N1C[C@H](C)[C@@H](CN(C)Cc2ccc(C(=O)O)cc2)OCCCC[C@H](C)Oc2ccc(NC(=O)Nc3cccc4ccccc34)cc2C1=O	12	-10	1	/	/	/	/
C[C@@H]1CN([C@@H](C)CO)C(=O)c2cc(NS(=O)(=O)c3ccc(Cl)cc3)ccc2O[C@@H](C)CCCCO[C@H]1CN(C)CC1CCCCC1	108*	/	0	88	29	?	102*
Cc1ccc(-c2ccc([C@@H]3[C@H](CO)N4CCCCN(C(=O)Nc5cccc(F)c5)C[C@@H]34)cc2)cc1	81	/	/	/	/	/	/
C[C@@H]1CN([C@H](C)CO)C(=O)c2c(c3ccccc3n2C)-c2ccccc2CO[C@@H]1CN(C)Cc1cccnc1	111*	2	0	109*	53	1	51*
C[C@@H]1CN([C@H](C)CO)C(=O)c2cc(C#CCN(C)C)cnc2O[C@@H]1CN(C)S(=O)(=O)c1ccccc1	42	0	1	/	/	/	/
CN1c2ccc(-c3cccc(C#N)c3)cc2[C@@H]2[C@@H](CCN2S(=O)(=O)c2cccc(F)c2)[C@@H]1CO	25	/	-18	/	/	/	/
O=C(N[C@H]1C=C[C@@H](CC(=O)N2CCCCC2)O[C@H]1CO)c1cccc(F)c1	-27	0	0	/	/	/	/
Cc1noc(C)c1NC(=O)N(C)C[C@@H]1OCCCC[C@@H](C)Oc2ccc(NS(=O)(=O)c3cn(C)cn3)cc2C(=O)N([C@@H](C)CO)C[C@H]1C	2	2	1	/	/	/	/
C[C@@H]1CCCCO[C@@H](CN(C)C(=O)Nc2cccc3ccccc23)[C@@H](C)CN([C@H](C)CO)C(=O)c2cc(NC(=O)Cc3ccccc3)ccc2O1	-35	-5	0	/	/	/	/
O=S(=O)(Cc1ccccc1)N1CCCCN2[C@@H](CO)[C@@H](c3ccc(-c4ccccc4)cc3)[C@@H]2C1	99*	/	0	103*	76	30	107*
SMILES	T cruzi growth-1	IDH1 mut inh	GASC1 inh	T cruzi growth-2	T cruzi growth-3	NIH3T3 tox	3T3 cytotox 2
Cc1cccc(S(=O)(=O)N2CCCCN3[C@H](CO)[C@H](c4ccc(C#C[C@H](C)O)cc4)[C@H]3C2)c1	106*	/	1	?	36	33	41*
C[C@H]1CN([C@@H](C)CO)C(=O)c2cc(C#CCc3ccccc3)cnc2O[C@@H]1CN(C)CC1CCCC1	109*	0	1	103*	?	19	103*
O=C(NC1CCCC1)N1CCCCN2[C@H](C1)[C@@H](c1ccc(/C=C/c3ccccc3)cc1)[C@@H]2CO	75	/	-1	/	/	/	/
Cc1noc(C)c1NC(=O)N(C)C[C@H]1Oc2ccc(NS(=O)(=O)c3cn(C)cn3)cc2C(=O)N([C@@H](C)CO)C[C@H]1C	-11	-1	-1	/	/	/	/
C[C@H](CO)N1C[C@H](C)[C@H](CN(C)Cc2ccc(Cl)c(Cl)c2)Oc2ccc(NC(=O)Cc3ccccc3)cc2C1=O	104	2	0	/	/	/	/
C[C@@H]1CN([C@@H](C)CO)C(=O)c2cc(NC(=O)Cc3ccccc3)ccc2O[C@H]1CN(C)C(=O)Nc1ccccc1	39	/	0	/	/	/	/
O=C(N[C@H]1CC[C@@H](CC(=O)N2CCCCC2)O[C@@H]1CO)c1ccccn1	-18	0	1	/	/	/	/
C[C@@H]1CN([C@H](C)CO)S(=O)(=O)c2ccc(C#C[C@@H](C)O)cc2O[C@@H]1CN(C)Cc1ccncc1	75	26	1	/	/	/	/

Screens from PubChem.
